Screens (PubChem)
Rows were chosen to be rich in hits. Some 1.4% of all compounds tested hit in one or more screens of this group.
NR2E3 ag-1 = agonists of human nuclear receptor NR2E3; GST-NR2E3/biotin-RetCOR TR-FRET, 1536-well; inhibition of corepressor binding, % at 4.78 µM; actives 0.12% (n = 320,000);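 active = percent inhibition above the cutoff of mean plus 3 SD of all tested compounds, set per screening campaign, cut at about 20% in these data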;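 also: 0% = DMSO wells and 100% = biotin wells as full block of FRET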
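Material: NR2E3–RetCOR corepressor complex / Incubation: Compound–protein incubation for 5 h at 4 °C / Dosing: compound at 4.8 µM, single dose / Detection: time-resolved FRET / Benchmarks: high control biotin, low control 0.6% DMSO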
NR1D1 modulator = modulators of human Rev-erb alpha DNA binding. P20393. Rev-erbα–FITC-DNA binding, fluorescence polarization, 90 min. activity, % at 10 µM. actives 0.79% (n = 370,000). AID 1259318;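 active = activity above about 14%, limit read from the data; passing the limit was not always enough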;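 also: 0% = DMSO wells with 35 nM protein and 100% = DMSO wells with 750 nM protein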
Target sequence (P20393 whole entry, looked up): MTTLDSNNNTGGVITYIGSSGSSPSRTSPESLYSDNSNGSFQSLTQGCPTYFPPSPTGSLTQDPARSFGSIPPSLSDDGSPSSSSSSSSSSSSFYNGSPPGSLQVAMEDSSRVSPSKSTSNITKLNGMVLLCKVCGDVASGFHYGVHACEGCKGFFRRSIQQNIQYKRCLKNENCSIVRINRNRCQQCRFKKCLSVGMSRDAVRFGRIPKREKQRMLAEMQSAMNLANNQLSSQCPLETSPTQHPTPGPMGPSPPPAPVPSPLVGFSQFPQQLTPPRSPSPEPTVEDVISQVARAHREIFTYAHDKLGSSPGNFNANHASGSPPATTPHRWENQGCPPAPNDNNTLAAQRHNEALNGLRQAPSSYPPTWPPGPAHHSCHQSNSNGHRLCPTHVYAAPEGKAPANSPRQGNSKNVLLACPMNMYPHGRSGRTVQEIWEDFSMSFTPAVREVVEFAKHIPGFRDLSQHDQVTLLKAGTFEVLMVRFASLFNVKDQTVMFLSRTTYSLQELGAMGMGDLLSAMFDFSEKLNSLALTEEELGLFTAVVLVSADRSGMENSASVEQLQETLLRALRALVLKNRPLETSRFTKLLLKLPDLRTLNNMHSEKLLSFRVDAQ
NR2E3 ag-2 = activates human NR2E3 receptor | inhibition of corepressor binding, % at 3.98 µM | actives 0.35% (n = 360,000) | CHO-S Gal4-NCOR/VP16-NR2E3 two-hybrid, luciferase | Q9Y5X4;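 active = inhibition above the mean of all tested compounds plus 3 SD, cut at about 70% in these data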;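 also: 0% = DMSO with NR2E3 transfected cells and 100% = cells lacking NR2E3 construct; higher means lower luciferase signal from less NR2E3 corepressor binding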
PG9 Ab binder = small molecules binding HIV-1 gp120 antibody PG9; TR-FRET gp120-PG9 antibody binding; inhibition, % at 6.7 µM; actives 0.43% (n = 360,000); in the data active = inhibition above about 8.5%
NR2E3 ag conf = NR2E3 agonism confirmed in two-hybrid assay | actives 51% (n = 2,300) | AID 624378 | CHO-S mammalian two-hybrid NR2E3-NCOR, luciferase luminescence | inhibition, % at 3.98 µM | shares compounds with NR2E3 ag-2;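 active = average inhibition above a cutoff equal to the mean inhibition of all tested compounds plus one SD, cut at about 70% in these data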;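 also: 0% = DMSO in NR2E3 cells and 100% = DMSO in cells lacking NR2E3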
GAL4-VP16 luc = GAL4-VP16 reporter inhibition in NR2E3 agonist counterscreen | CHO-S GAL4-VP16 luciferase reporter, luminescence | actives 29% (n = 2,300) | AID 624379 | shares compounds with NR2E3 ag-2 | inhibition, % at 3.98 µM;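 active = mean inhibition above a cutoff equal to the average over all tested compounds plus one standard deviation, cut at about 70% in these data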;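 also: luciferase from a UAS reporter driven by GAL4-VP16 transactivation; 0% = DMSO with VP16-transfected cells and 100% = DMSO with cells lacking VP16; higher means less reporter light so more repression of VP16 activity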
Numbers without * were called inactive.

Cc1ccc(NC(=O)N2CCc3ccccc32)cc1 was read as NR2E3 ag-1 0.5, NR1D1 modulator 6.4, NR2E3 ag-2 -109.9 and PG9 Ab binder -2.6.
For Cc1cccc(N2CCN(S(=O)(=O)c3ccc4c(c3)CC(C)N4C(=O)C3CC3)CC2)c1C (stereo unspecified) the results were NR2E3 ag-1 -2.2, NR1D1 modulator -2.3, NR2E3 ag-2 53.3, PG9 Ab binder -1.8, NR2E3 ag conf 59.0 and GAL4-VP16 luc 54.5.
Screening CC(C)CNc1ccc2c(c1)OC[C@@H](CC(C)C)NS2(=O)=O returned NR1D1 modulator 3.0.
Screening COC1=C(C)C(=O)C2=C(C1=O)C1C3CC4=C(C(=O)C(OC)=C(C)C4=O)C(CNC(=O)C(C)=O)N3C(C#N)C(C2)N1C (stereo unspecified) returned NR1D1 modulator 2.7, NR2E3 ag-2 102.2*, PG9 Ab binder -10.2, NR2E3 ag conf 99.6* and GAL4-VP16 luc 95.2*.
For CCN(CC)c1ccc(C(=C2C=CC(=[N+](CC)CC)C=C2)c2ccc(N(CC)CC)cc2)cc1 the results were NR1D1 modulator -18.7, NR2E3 ag-2 101.2*, PG9 Ab binder -128.2, NR2E3 ag conf 99.4* and GAL4-VP16 luc 92.2*.
Screening COC(=O)c1c(NC(=S)NC(=O)c2ccco2)sc2c1CCCC2 returned NR2E3 ag-1 -3.2, NR1D1 modulator -0.1, NR2E3 ag-2 24.5 and PG9 Ab binder 0.7.
Screening CCC(=O)N(C)C[C@@H]1[C@H](c2ccc(C3=CCCCC3)cc2)[C@H](CO)N1C(=O)CC returned NR1D1 modulator 4.2.
Nc1ncn([C@@H]2O[C@H](CO)[C@@H](O)[C@H]2O)c(=O)n1 was read as NR2E3 ag-1 -3.5, NR1D1 modulator -2.2, NR2E3 ag-2 53.8, PG9 Ab binder -2.1, NR2E3 ag conf 40.0 and GAL4-VP16 luc 39.4.
`Cn1ccsc1=NC(=O)c1ccccc1F` gave NR2E3 ag-1 -0.2, NR1D1 modulator -1.3, NR2E3 ag-2 -19.1 and PG9 Ab binder 1.2.
`N#C/C(=C1/SC[C@@H](c2ccc(Cl)cc2Cl)S1)n1ccnc1` gave NR1D1 modulator 1.0.
Screening O=C1C(=O)N(Cc2ccc(-c3ccccc3)cc2)c2ccc(OC(F)(F)F)cc21 returned NR1D1 modulator -1.5.
For COC(=O)C1CCCCN1C(=O)c1cc(COc2cccc3cnccc23)on1 (stereo unspecified) the results were NR2E3 ag-1 3.4, NR1D1 modulator 0.5, NR2E3 ag-2 101.9*, PG9 Ab binder -1.3, NR2E3 ag conf 94.6* and GAL4-VP16 luc 87.8*.
Screening CC1=NN(C(N)=S)C(=O)C1N=Nc1ccccc1C (stereo unspecified) returned NR2E3 ag-1 -5.2, NR1D1 modulator 16.6, NR2E3 ag-2 73.7*, PG9 Ab binder -1.5, NR2E3 ag conf -1.7 and GAL4-VP16 luc -34.6.
Cn1nnnc1Sc1ncnc2scc(-c3cccc4ccccc34)c12 was read as NR1D1 modulator 3.5, NR2E3 ag-2 59.7, PG9 Ab binder 1.4, NR2E3 ag conf 58.8 and GAL4-VP16 luc 69.2.
For Oc1ccccc1/C=N/NC(=S)NC1CC2CC1C1C=CCC21 (stereo unspecified) the results were NR2E3 ag-1 -0.7, NR1D1 modulator -2.9, NR2E3 ag-2 52.6, PG9 Ab binder -0.2, NR2E3 ag conf -101.5 and GAL4-VP16 luc -116.5.
For CCc1nc2ccc(C(=O)N(C)C(C)C)cn2c1N(CC)Cc1cccc(Br)c1 the results were NR1D1 modulator 8.9, NR2E3 ag-2 72.2*, PG9 Ab binder 1.5, NR2E3 ag conf 69.2 and GAL4-VP16 luc -9.8.
`CC(C)(C)C(=O)NC(=S)NNC(=O)c1ccc(-c2ccccc2)cc1` gave NR2E3 ag-1 3.0, NR2E3 ag-2 62.4, NR2E3 ag conf 96.4* and GAL4-VP16 luc 52.3.
`O=C(CCN1C(=O)/C(=C/c2ccccc2F)SC1=S)NCCCN1CCOCC1` gave NR2E3 ag-1 -0.4, NR1D1 modulator 8.5, NR2E3 ag-2 11.1 and PG9 Ab binder -2.6.
Screening Cn1nnnc1Sc1ncnc2scc(-c3ccc(Br)cc3)c12 returned NR1D1 modulator 5.7, NR2E3 ag-2 49.0, PG9 Ab binder -0.5, NR2E3 ag conf -25.1 and GAL4-VP16 luc -22.0.
`COC(=O)C[C@H]1CC[C@@H]2[C@H](COc3ccc(NC(=O)c4ccccc4OC)cc3C(=O)N2C)O1` gave NR1D1 modulator 2.7.
`Fc1ccccc1-c1n[nH]c(=S)n1N=Cc1cccc(OCc2ccccc2)c1` gave NR1D1 modulator 4.2.
For COC(=O)[C@]12C[C@H](CC(=O)NCc3cccs3)C(=O)N(Cc3ccc(Cl)cc3Cl)C1=C[C@H](C1CCCC1)O[C@@H]2C the results were NR1D1 modulator 12.8.
For O=C(Nc1ccc(S(=O)(=O)N2CCCC2)cc1)c1ccc(CN2CCc3ccccc3C2)cc1 the results were NR2E3 ag-1 0.9, NR1D1 modulator -1.0, NR2E3 ag-2 54.0, PG9 Ab binder 0.1, NR2E3 ag conf 67.1 and GAL4-VP16 luc 66.2.
`COc1cccc(NC(=O)Nc2ccc(Cc3ccncc3)cc2)c1` gave NR2E3 ag-1 -2.6, NR1D1 modulator 0.5, NR2E3 ag-2 55.3, PG9 Ab binder 1.1, NR2E3 ag conf 41.5 and GAL4-VP16 luc 30.2.
`COC(=O)C1CN(CC(C)C)CCS(=O)(=O)N1Cc1cccc(Cl)c1` (stereo unspecified) gave NR1D1 modulator 7.1.
`C[C@@H](NCCCc1cccc(C(F)(F)F)c1)c1cccc2ccccc12` gave NR1D1 modulator 10.9.
Screening CCCCCCCCN1C(=O)[C@@H](CC(=O)NCCCN2CCCC2=O)C[C@@]2(C(=O)OC)C1=C[C@H](C(C)C)O[C@@H]2C1CC1 returned NR1D1 modulator -4.1.
`Cn1c(=O)oc2cc(S(=O)(=O)N3CCN(CCO)CC3)ccc21` gave NR1D1 modulator -4.7.
CCCCc1nc2sc3c(=O)n(N)cnc3c2c2c1CCCC2 was read as NR2E3 ag-1 -0.5, NR1D1 modulator 2.3, NR2E3 ag-2 -1.7 and PG9 Ab binder 0.2.
Nc1nc2sc3c(c2cc1C(=O)NCC(=O)O)CCCC3 was read as NR2E3 ag-1 -0.9, NR1D1 modulator -6.1, NR2E3 ag-2 -8.7 and PG9 Ab binder -2.1.
For O=C(C1CC1)N1CCc2cc(S(=O)(=O)NCC3COc4ccccc4O3)ccc21 (stereo unspecified) the results were NR2E3 ag-1 2.4, NR1D1 modulator 1.9, NR2E3 ag-2 55.6, PG9 Ab binder -0.6, NR2E3 ag conf 54.4 and GAL4-VP16 luc 55.3.
Screening COc1cc(-c2nc3c4ccccc4nc(=S)n3[nH]2)cc(OC)c1OC returned NR2E3 ag-1 3.6, NR1D1 modulator -0.2, NR2E3 ag-2 -0.2 and PG9 Ab binder 2.0.
`O=C(Cn1cnc2ccccc21)Nc1ccc2c(c1)OCCCO2` gave NR2E3 ag-1 1.2, NR1D1 modulator 0.3, NR2E3 ag-2 49.8, PG9 Ab binder -2.1, NR2E3 ag conf 38.7 and GAL4-VP16 luc 30.5.
CCN(C(=O)COC(=O)c1ccc(Sc2ncn[nH]2)c([N+](=O)[O-])c1)c1ccccc1C was read as NR1D1 modulator -4.3.
